Test results taken from ChEMBL document CHEMBL1133744, “Synthesis and biological evaluation of bombesin constrained analogues” (J Med Chem, 2000).

Experiments:
[1] = biological target: Gastrin-releasing peptide receptor (Rattus norvegicus, UniProt P52500); assay: In vitro binding affinity against bombesin / GRP receptors on rat pancreatic acini.
Summary of the method: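 Male Wistar rat dispersed pancreatic acini (about 1 mg/mL protein) incubated 60 min at 37 °C with 20 pM (3-[125I]iodotyrosyl15)GRP and varying analogue; pellet centrifuged at 10000g, washed twice, counted. Nonspecific binding with 10 μM unlabeled BN. Specific binding as %, mean ± SD of three experiments in duplicate.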

[2] = Binding affinity against BN (bombesin) / GRP receptors in Swiss 3T3 cells; type: cell-based, Mus musculus
Summary of the method: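 Intact Swiss 3T3 cells (seeded 10⁵/well, 24 h in serum-free medium with 0.2% BSA) incubated 1 h at 22 °C in DMEM/0.2% BSA with 20 pM (3-[125I]iodotyrosyl15)GRP and varying compound; washed with cold PBS/0.2% BSA, NaOH-solubilized, radioactivity counted. Nonspecific binding with 10 μM BN. Duplicates, at least three separate trials.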

[3] = Compound was tested for stimulating [3H]-thymidine accumulation in Swiss 3T3 cells.; type: functional, cell-based; settings: Mus musculus, NIH3T3, 24 h
Summary of the method: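 Swiss 3T3 cells seeded 10⁵/well, 24 h in medium with 0.2% BSA without serum, then 24 h in DMEM/0.2% BSA; treated 24 h at 37 °C with varying analogue alone or with 10^-7 M BN, then 0.5 μCi [3H]thymidine for 2 h; TCA-precipitable radioactivity after NaOH solubilization. Agonism tested up to 10^-6 M.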

[4] = organism: Rattus norvegicus; assay: Compound was tested for stimulating amylase secretion on rat pancreatic acini.; type: functional, organism-based
Summary of the method: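 Dispersed pancreatic acini from male Wistar rats (200-300 g), about 1 mg protein/mL, incubated 30 min at 37 °C in HEPES pH 7.4 buffer with 1% BSA; amylase by Phadebas method, expressed as % of maximal BN response. Antagonism: varying analogue with 1 nM BN. Duplicate incubations.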

Sequence of Gastrin-releasing peptide receptor (P52500 whole entry): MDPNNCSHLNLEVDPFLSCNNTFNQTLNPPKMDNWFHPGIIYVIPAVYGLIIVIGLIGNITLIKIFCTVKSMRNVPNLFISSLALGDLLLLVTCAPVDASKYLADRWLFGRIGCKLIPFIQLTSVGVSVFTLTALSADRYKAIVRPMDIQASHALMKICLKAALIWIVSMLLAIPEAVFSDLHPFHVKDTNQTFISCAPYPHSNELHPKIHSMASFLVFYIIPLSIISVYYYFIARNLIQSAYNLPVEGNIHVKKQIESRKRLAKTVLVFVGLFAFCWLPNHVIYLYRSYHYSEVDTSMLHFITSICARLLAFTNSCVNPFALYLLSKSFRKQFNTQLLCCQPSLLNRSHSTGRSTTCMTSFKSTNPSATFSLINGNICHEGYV

Compound	Ki [1] [nM]	Ki [2] [nM]	EC50 [3] [nM]	EC50 [4] [nM]
CC(C)C[C@H](NC(=O)[C@H](CC(C)C)NC(=O)[C@H](Cc1cnc[nH]1)NC(=O)c1cccc(NC(=O)[C@H](C)NC(=O)[C@H](Cc2c[nH]c3ccccc23)NC(=O)[C@H](CCC(N)=O)NC(=O)[C@H](N)Cc2ccccc2)c1)C(N)=O	300			
CC(C)C[C@H](NC(=O)[C@H](CC(C)C)NC(=O)[C@H](Cc1c[nH]cn1)NC(=O)CNC(=O)[C@@H](NC(=O)[C@H](C)NC(=O)[C@H](Cc1c[nH]c2ccccc12)NC(=O)[C@H](CCC(N)=O)NC(=O)C(N)Cc1ccccc1)C(C)C)C(N)=O (stereo in doubt) [listing 1 of 3 here]		6.3		
CCCCC(O)[C@@H](CC(C)C)NC(=O)[C@H](Cc1c[nH]cn1)NC(=O)CN1CCCC[C@H](NC(=O)[C@H](C)NC(=O)[C@H](Cc2c[nH]c3ccccc23)NC(=O)[C@H](CCC(N)=O)NC(=O)[C@H](N)Cc2ccccc2)C1=O (some centres undefined)	9	2		
CC(C)C[C@H](NC(=O)[C@H](CC(C)C)NC(=O)[C@H](Cc1c[nH]cn1)NC(=O)CN1CCCC[C@H](NC(=O)[C@H](C)NC(=O)[C@H](Cc2c[nH]c3ccccc23)NC(=O)[C@H](CCC(N)=O)NC(=O)CCc2ccc(O)cc2)C1=O)C(N)=O	1.8	2	0.2	0.05
CC(C)C[C@H](NC(=O)[C@H](CC(C)C)NC(=O)[C@H](Cc1c[nH]cn1)NC(=O)CN1CCCC[C@H](NC(=O)[C@H](C)NC(=O)[C@H](Cc2c[nH]c3ccccc23)NC(=O)[C@H](CCC(N)=O)NC(=O)[C@H](N)Cc2ccccc2)C1=O)C(N)=O	1.7	1	0.02	0.22
CC(C)C[C@H](NC(=O)[C@H](CC(C)C)NC(=O)[C@H](Cc1cnc[nH]1)NC(=O)c1ccc(NC(=O)[C@H](C)NC(=O)[C@H](Cc2c[nH]c3ccccc23)NC(=O)[C@H](CCC(N)=O)NC(=O)[C@H](N)Cc2ccccc2)cc1)C(N)=O	2250			
CC(C)C[C@H](NC(=O)[C@H](CC(C)C)NC(=O)[C@H](Cc1c[nH]cn1)NC(=O)CNC(=O)[C@@H](NC(=O)[C@H](C)NC(=O)[C@H](Cc1c[nH]c2ccccc12)NC(=O)[C@H](CCC(N)=O)NC(=O)C(N)Cc1ccccc1)C(C)C)C(N)=O (stereo in doubt) [listing 2 of 3 here]			0.08	0.03
CC(C)C[C@H](NC(=O)[C@H](CC(C)C)NC(=O)[C@H](Cc1cnc[nH]1)NC(=O)c1ccccc1NC(=O)[C@H](C)NC(=O)[C@H](Cc1c[nH]c2ccccc12)NC(=O)[C@H](CCC(N)=O)NC(=O)[C@H](N)Cc1ccccc1)C(N)=O	650			
COC(=O)[C@H](CC(C)C)NC(=O)[C@H](Cc1c[nH]cn1)NC(=O)CN1CCCC[C@H](NC(=O)[C@H](C)NC(=O)[C@H](Cc2c[nH]c3ccccc23)NC(=O)[C@H](CCC(N)=O)NC(=O)CCc2ccc(O)cc2)C1=O	3.1	1.2		
CCCCC(O)[C@@H](CC(C)C)NC(=O)[C@H](Cc1c[nH]cn1)NC(=O)CN1CCCC[C@H](NC(=O)[C@H](C)NC(=O)[C@H](Cc2c[nH]c3ccccc23)NC(=O)[C@H](CCC(N)=O)NC(=O)CCc2ccc(O)cc2)C1=O (some centres undefined)	3.8	0.8		
CC(C)C[C@@H](NC(=O)[C@H](Cc1c[nH]cn1)NC(=O)CN1CCCC[C@H](NC(=O)[C@H](C)NC(=O)[C@H](Cc2c[nH]c3ccccc23)NC(=O)[C@H](CCC(N)=O)NC(=O)[C@H](N)Cc2ccccc2)C1=O)C(=O)NO	127	53		
CC(C)C[C@H](NC(=O)[C@H](CC(C)C)NC(=O)[C@H](Cc1cnc[nH]1)NC(=O)CN1CC[C@H](NC(=O)[C@H](C)NC(=O)[C@H](Cc2c[nH]c3ccccc23)NC(=O)[C@H](CCC(N)=O)NC(=O)[C@H](N)Cc2ccccc2)C1=O)C(N)=O	225			
COC(=O)[C@H](CC(C)C)NC(=O)[C@H](Cc1c[nH]cn1)NC(=O)CN1CCCC[C@H](NC(=O)[C@H](C)NC(=O)[C@H](Cc2c[nH]c3ccccc23)NC(=O)[C@H](CCC(N)=O)NC(=O)[C@H](N)Cc2ccccc2)C1=O	5.2	2		
CC(C)C[C@@H](NC(=O)[C@H](Cc1c[nH]cn1)NC(=O)CN1CCCC[C@H](NC(=O)[C@H](C)NC(=O)[C@H](Cc2c[nH]c3ccccc23)NC(=O)[C@H](CCC(N)=O)NC(=O)CCc2ccc(O)cc2)C1=O)C(=O)NO	13	11		
CC(C)C[C@H](NC(=O)[C@H](CC(C)C)NC(=O)[C@H](Cc1c[nH]cn1)NC(=O)CNC(=O)[C@@H](NC(=O)[C@H](C)NC(=O)[C@H](Cc1c[nH]c2ccccc12)NC(=O)[C@H](CCC(N)=O)NC(=O)C(N)Cc1ccccc1)C(C)C)C(N)=O (stereo in doubt) [listing 3 of 3 here]	3.2			
CC(C)C[C@H](NC(=O)[C@H](CC(C)C)NC(=O)[C@H](Cc1c[nH]cn1)NC(=O)CN1C(=O)[C@@H](NC(=O)[C@H](C)NC(=O)[C@H](Cc2c[nH]c3ccccc23)NC(=O)[C@H](CCC(N)=O)NC(=O)[C@H](N)Cc2ccccc2)N=C(c2ccccc2)c2ccccc21)C(N)=O	500			
